Myeloid diff 2: promotes myeloid progenitor differentiation. ER-HoxA9 myeloid progenitors, lysozyme-GFP differentiation, flow cytometry. calls only at 10 µM. actives 1% (n = 360,000). AID 624256;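 active means normalized GFP-positive differentiation at or above the plate's own cutoff, the solvent-only control mean plus 3 SD; inconclusive means no clear call, values can overlap the other calls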;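 further: cells exposed to compound for four days before flow analysis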
NR2E3 ag-1: NR2E3 (human) agonism; Q9Y5X4; GST-NR2E3/biotin-RetCOR TR-FRET, 1536-well; inhibition of corepressor binding, % at 4.78 µM; actives 0.12% (n = 320,000);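 active means percent inhibition above the cutoff of mean plus 3 SD of all tested compounds, set per screening campaign, cut at about 20% in these data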;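 further: 0% = DMSO wells and 100% = biotin wells as full block of FRET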
Target sequence (Q9Y5X4 whole entry, looked up): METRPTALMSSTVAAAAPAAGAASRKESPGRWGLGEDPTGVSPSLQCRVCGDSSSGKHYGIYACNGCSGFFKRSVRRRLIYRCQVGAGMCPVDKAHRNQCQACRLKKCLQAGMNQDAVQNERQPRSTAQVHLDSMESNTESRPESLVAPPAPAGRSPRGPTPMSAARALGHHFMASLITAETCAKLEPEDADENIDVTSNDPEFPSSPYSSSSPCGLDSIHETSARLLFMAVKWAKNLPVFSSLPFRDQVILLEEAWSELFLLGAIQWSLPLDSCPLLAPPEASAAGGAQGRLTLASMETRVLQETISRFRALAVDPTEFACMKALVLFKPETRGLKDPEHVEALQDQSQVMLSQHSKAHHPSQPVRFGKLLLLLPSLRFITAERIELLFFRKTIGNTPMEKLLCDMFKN
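system = GST-tagged NR2E3 plus biotinylated RetCOR corepressor | input = 1.35 nM GST-NR2E3 | also added = 7 nM biotin-RetCOR | schedule = 5 h incubation at 4 °C | measured by = TR-FRET with europium anti-GST and streptavidin-D2, 340 nm excitation | read-out = percent loss of FRET ratio relative to control wells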
NR2E3 ag-2: activates human NR2E3 receptor; CHO-S Gal4-NCOR/VP16-NR2E3 two-hybrid, luciferase; AID 602229; Q9Y5X4; actives 0.35% (n = 360,000); inhibition of corepressor binding, % at 3.98 µM;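 active means inhibition above the mean of all tested compounds plus 3 SD, cut at about 70% in these data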;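 further: 0% = DMSO with NR2E3 transfected cells and 100% = cells lacking NR2E3 construct; higher means lower luciferase signal from less NR2E3 corepressor binding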
T cell HTS: T cell immune modulators affecting CD8 T cell-vesicle binding. AID 2052. 2C CD8+ T cell-vesicle binding, flow cytometry; hits give low values. actives 0.068% (n = 330,000). response (vesicle binding), % at 7 µM;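 active means response, share of CD8 T cells binding vesicles, and their 90th percentile fluorescence all below set limits, cut at about 80% in these data, passing the limit was not always enough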;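 further: values below 100% mean blocked vesicle binding to the CD8+ T cells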
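material = purified 2C TCR transgenic mouse naive CD8+ T cells | controls = Unloaded micro-vesicles (low), QL9 vesicles with 0.7% DMSO (high) | detection = cytometric PE anti-B7-1 and Alexa647 anti-CD8 signals after 1% paraformaldehyde fixation | incubation = binding step 1.5 h, 37 °C, antibody labelling 20 min, ice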
FXN GAA850 act: activators of GAA850 frataxin (FXN) promoter; HEK293 lucGAA850 FXN promoter luciferase reporter, 24 h; percent of 10 µM SAHA response; activation, % at 6 µM; actives 0.56% (n = 360,000); AID 540364;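 active means activation above the average of all compounds screened plus 3 SD, cutoff fixed separately per campaign, cut at about 7.5% in these data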;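 further: 0% = DMSO wells and 100% = 10 µM SAHA wells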
NR2E3 ag confirm: confirmation of human NR2E3 agonists; inhibition, % at 3.98 µM; actives 51% (n = 2,300); CHO-S mammalian two-hybrid NR2E3-NCOR, luciferase luminescence; shares compounds with NR2E3 ag-2;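 active means average inhibition above a cutoff equal to the mean inhibition of all tested compounds plus one SD, cut at about 70% in these data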;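 further: 0% = DMSO in NR2E3 cells and 100% = DMSO in cells lacking NR2E3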
GAL4-VP16 luc: reduces GAL4-VP16 reporter signal in NR2E3 counterscreen; shares compounds with NR2E3 ag-2; inhibition, % at 3.98 µM; actives 29% (n = 2,300); CHO-S GAL4-VP16 luciferase reporter, luminescence;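 active means mean inhibition above a cutoff equal to the average over all tested compounds plus one standard deviation, cut at about 70% in these data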;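 further: luciferase from a UAS reporter driven by GAL4-VP16 transactivation; 0% = DMSO with VP16-transfected cells and 100% = DMSO with cells lacking VP16; higher means less reporter light so more repression of VP16 activity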
The depositor's hits bear a star; i = inactive; u = inconclusive; x = not tested or not shown. Shown are actives, neighbours in structure and some others; about 2% of the full set was active somewhere.

SMILES	Myeloid diff 2	NR2E3 ag-1	NR2E3 ag-2	T cell HTS	FXN GAA850 act	NR2E3 ag confirm	GAL4-VP16 luc
COc1cc(NC(=O)c2ccc(Br)cc2)ccc1NC(=O)c1cc2ccccc2o1	i	-1.8	-22.5	229.0	1.1	x	x
Cc1cc(CN(C)C(=O)c2cc(COc3ccc4ncccc4c3)on2)on1	i	-0.3	48.5	146.6	-1.6	73.2*	63.2
Cc1ccc(C(=O)N2CCN3C(=O)c4ccccc4C23c2ccc(Cl)cc2)cc1 (configuration not stated)	i	1.5	74.1*	116.8	-7.5	44.2	15.5
CC(C)(C)C(=O)Nc1cc2nn(-c3ccccc3)nc2cc1Cl	i	x	92.3*	x	-15.2	75.3*	55.0
C=CCN(CC=C)C(=S)NC(=O)c1ccc([N+](=O)[O-])cc1	i	2.9	66.1	513.4	-0.2	-6.2	-10.3
COc1ccc(-c2nsc3c(N4CCCCC4)ncnc23)cc1	i	-5.9	56.9	575.3	-12.5	16.5	-13.4
COc1ccccc1N(Cc1ccccc1)S(=O)(=O)c1cccc(C(=O)Nc2ccc(C)cn2)c1	i	-1.4	56.6	911.6	-2.1	-0.4	3.7
COc1ccc(S(=O)(=O)/N=C2\C=C(Nc3ccc(O)cc3)C(=O)c3ccccc32)cc1	u	-1.2	114.0*	199.6	-14.6	99.3*	99.6*
O=C(NCC1CCCCC1)C1(CC2CC(c3ccc(Cl)cc3)=NO2)CCNCC1 (configuration not stated)	i	1.4	-45.8	302.4	1.8	x	x
Cc1[nH]c2ccccc2c1C(=O)/C=C/c1ccccc1	i	0.7	-63.9	246.2	3.1	x	x
Cn1c(=O)c2[nH]c(CCCCCCCCc3nc4ccccc4[nH]3)nc2n(C)c1=O	i	x	68.0	x	-3.9	78.8*	60.6
CC(Oc1cccnc1[N+](=O)[O-])C(=O)Nc1cccc(Cl)c1 (configuration not stated)	i	-1.8	-3.2	621.1	0.3	x	x
COc1cc2ccccc2cc1C(=O)Nc1ccccc1N1CCCC1	i	1.6	-11.8	964.6	-0.7	x	x
COc1cccc(CNc2nc(NC(C)C)nc3ccsc23)c1OC	i	x	-36.9	x	-0.9	x	x
O=C(NCCO)c1nc(C(=O)c2ccccc2)c2ccccc2n1	i	4.9	-15.6	385.6	-0.3	x	x
O=C(NCc1ccncc1)C1Cc2c(-c3ccc(Cl)cc3)ccnc2O1 (configuration not stated)	i	x	4.9	x	-1.8	x	x
COc1ccc(Cn2cc(CN3CC(N4CC=CC4)CS3(=O)=O)nn2)cc1 (configuration not stated)	i	x	-41.5	x	x	x	x
CCc1nc2ccc(C(=O)NCc3ccccc3OC)cn2c1N(C)Cc1ccc(N(C)C)cc1	i	x	-8.4	x	-3.4	x	x
CCC(=O)Nc1cc2nn(-c3ccc(OC)cc3)nc2cc1C	i	1.2	-120.0	0.0	3.6	x	x
Cc1ccccc1S(=O)(=O)N1[C@@H](c2ccc(Cl)cc2)C(C(=O)O)=CC[C@H]1c1ccc(Cl)cc1	i	x	64.9	324.7	-0.5	26.8	18.8
NC(=O)c1ccc(N2CCN(S(=O)(=O)c3cccs3)CC2)c([N+](=O)[O-])c1	i	x	81.9*	237.1	0.4	94.8*	78.4*
CC(C)(C)c1ccc(S(=O)(=O)Nc2ccc(C(O)(C(F)(F)F)C(F)(F)F)cc2)cc1	i	x	-24.0	x	1.4	x	x
CCOC(=O)c1ccc(S(=O)(=O)NC2CCC(C)CC2)cc1 (configuration not stated)	i	-0.5	69.8	253.4	0.5	51.2	50.8
Cc1cc2cc(C#N)c(SCC(=O)Nc3nonc3C)nc2cc1C	x	5.5	-6.3	168.6	4.0	x	x
C[C@@H]1CN([C@H](C)CO)S(=O)(=O)c2ccc(Br)cc2O[C@H]1CN(C)S(C)(=O)=O	i	x	3.8	x	-1.1	x	x

From PubChem
